The text below walks through data of PubChem BioAssay AID588828 (Broad Institute, 2011).

The experiment concerns the target Scavenger receptor class B member 1 (Mus musculus) (UniProt Q61009). Nature of the experiment: inhibitors of SR-BI-mediated DiI-HDL uptake, dose response, ldlA[mSR-BI] CHO cells, fluorescence, dry powder, set 6 (AID 588828). The conditions noted are these: 3 h; for activity change, negative = inhibition: at 35 µM (top of the series). The procedure, abridged: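 timing = 3 h DiI-HDL exposure, 37 °C | test system = mSR-BI-overexpressing CHO ldlA cells | buffer or medium = BSA/HEPES medium, pH 7.4 | control set = DMSO neutral, BLT-1 positive | measured by = fluorescence, bottom read, excitation 550 nm, emission 595 nm | reagent = DiI-labelled HDL at 10 µg/mL | doses = compound concentration series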

The structures appear in SMILES notation. Activity calls are given as the source filed them.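 The calls were made as follows: active = compounds cutting labeled HDL uptake fluorescence whose fitted AC50 is within ten times their top tested dose; inconclusive = flat fit with 30 to 70% inhibition, or poor fit; inactive = the rest.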 Some results are limits rather than exact numbers.

Scavenger receptor class B member 1 (Mus musculus), sequence (Q61009 whole entry, looked up): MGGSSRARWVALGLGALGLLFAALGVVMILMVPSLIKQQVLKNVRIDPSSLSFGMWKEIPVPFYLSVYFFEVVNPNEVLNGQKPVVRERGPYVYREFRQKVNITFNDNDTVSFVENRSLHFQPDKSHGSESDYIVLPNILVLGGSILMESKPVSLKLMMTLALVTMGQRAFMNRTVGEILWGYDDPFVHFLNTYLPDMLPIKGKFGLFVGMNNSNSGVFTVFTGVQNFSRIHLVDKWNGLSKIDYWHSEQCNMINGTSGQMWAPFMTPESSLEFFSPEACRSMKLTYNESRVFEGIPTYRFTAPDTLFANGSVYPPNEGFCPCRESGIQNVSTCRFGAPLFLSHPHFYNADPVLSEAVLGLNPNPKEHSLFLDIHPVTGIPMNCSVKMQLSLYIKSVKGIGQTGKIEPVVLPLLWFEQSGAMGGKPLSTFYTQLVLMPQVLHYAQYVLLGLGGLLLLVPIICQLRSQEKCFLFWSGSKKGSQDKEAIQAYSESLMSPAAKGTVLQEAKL

Regarding `CC(=O)N1CCc2cc(-c3nc(NC(=O)c4cccc(OC(F)(F)F)c4)sc3C)ccc21`, the AC50 – broadly, the midpoint of the concentration-response curve, whichever way the signal moves – was 0.614 µM. As for `COCC(=O)N1CCc2cc(-c3csc(NC(=O)c4cc(OC)cc(OC)c4)n3)ccc21`, the AC50 was 0.00366 µM. `Cc1ccc2oc(-c3cccc(NC(=O)c4cc(-n5cnnc5)ccc4Cl)c3)nc2c1`: the AC50 was 0.568 µM. Take `CCNC(=O)N1CCc2cc(-c3csc(NC(=O)c4cc(OC)cc(OC)c4)n3)ccc21`: the half-maximal activity concentration (AC50) is 0.000927 µM. Take `CCCCCCC1CCC/C1=N\NC(N)=S` (stereo unspecified): the AC50 was 0.0187 µM. The same measure, in the same setting: then `COc1ccc(-c2cc(CC(=O)N(C3CCCCC3)C(C)C(=O)NC3CCCC3)no2)cc1OC` (stereo unspecified), with 0.00319 µM. Take `COc1c(NC(=O)C(=O)c2ccc(OCCN3CCOCC3)c3ccccc23)cc(C(C)(C)C)cc1NS(C)(=O)=O`: the “activity change, negative = inhibition” value is “inactive”. In the case of `COc1cc(OC)cc(C(=O)Nc2nc(-c3ccc4c(c3)CCN4C(=O)CN(C)C)cs2)c1`, the AC50 was 0.0063 µM.

Consider `C[C@@H]1CN([C@H](C)CO)C(=O)c2cc(NC(=O)Cc3cn(C)c4ccccc34)ccc2O[C@H]1CN(C)S(=O)(=O)c1ccc(Cl)cc1`, for which the concentration at half-maximal activity (AC50) was 0.0438 µM. For the molecule `COc1cc(OC)cc(C(=O)Nc2nc(-c3ccc4c(c3)CCN4C(=O)OC(C)(C)C)cs2)c1`, the AC50 was 0.00689 µM. For the molecule `CCC(=O)N1CCc2cc(-c3csc(NC(=O)c4cccc(OC)c4)n3)ccc21`, the half-maximal activity concentration (AC50) was 0.0926 µM. Consider `C[C@@H]1CN([C@@H](C)CO)C(=O)Cc2cc(NC(=O)Nc3ccc(C(F)(F)F)cc3)ccc2O[C@@H]1CN(C)S(=O)(=O)c1ccc(Cl)cc1`, for which the AC50 was > 22 µM (inactive).

As to `C[C@H](C(=O)NC1CCCC1)N(C(=O)Cn1nnc(-c2ccc3c(c2)OCO3)n1)C1CCCCC1`, the AC50 is 0.00122 µM. Take `CCC(=O)N1CC(C)(C)c2cc(-c3csc(NC(=O)c4cc(OC)cc(OC)c4)n3)ccc21`: the concentration at half-maximal activity (AC50) is 0.0142 µM. Take `CC(C)(Sc1cc(C(C)(C)C)c(O)c(C(C)(C)C)c1)Sc1cc(C(C)(C)C)c(O)c(C(C)(C)C)c1`: the “activity change, negative = inhibition” value is “inactive”. Take `CCC(=O)N1CCc2cc(-c3csc(NC(=O)c4ccc(F)c(OC)c4)n3)ccc21`: the concentration at half-maximal activity (AC50) is 0.287 µM.
